Data taken from ChEMBL document CHEMBL1132373, “Synthesis, opioid receptor binding, and biological activities of naltrexone-derived pyrido- and pyrimidomorphinans” (J Med Chem, 1999).

Assays:
[1] = molecular target: Delta-type opioid receptor (Mus musculus, UniProt P32300); experiment: (§1) Antagonist potency measured as Ke = [antagonist]/(IC50 ratio-1) against delta opioid receptor from mouse vas deferens (MVD) using DPDPE; type: functional
Method in brief: (§2)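 Vas deferens from male ICR mice (25-40 g) in 37 °C oxygenated magnesium-free Krebs, 0.5 g tension, field-stimulated 0.1 Hz, 2-ms pulses. Compound 1 µM for 30 min, washout 30 min, cumulative DPDPE curve repeated. Ke = [antagonist]/(IC50 ratio - 1); IC50 from 2-4 tissues, n ≥ 3, nonlinear least squares.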

[2] = molecular target: Delta-type opioid receptor (Rattus norvegicus, UniProt P33533); experiment: Binding affinity for Opioid receptor delta 1 was determined by inhibition of binding of [3H]DADLE (1.3-2.0 nM) to rat brain membranes; type: cell membranes, Membrane
Method in brief: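 Rat brain membranes prepared daily (homogenised in ice-cold 10 mM Tris-HCl pH 7.0, centrifuged twice at 30000g). [3H]DADLE (2 nM) incubated 2 h at 25 °C in 50 mM Tris-HCl pH 7.4 with 100 mM choline chloride, 3 mM MnCl2, 100 nM DAMGO blocking mu sites, protease inhibitors. Nonspecific: 20 µM levallorphan. 8-10 drug concentrations, duplicate; Ki = IC50/(1+[L]/Kd).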

[3] = organism: Mus musculus; experiment: Inhibition of contraction (agonistic activity) of mouse vas deferens (MVD) at 1 uM concentration.; type: functional
[4] = molecular target: Mu-type opioid receptor (Cavia porcellus) (UniProt P97266); experiment: Antagonist potency against mu opioid receptor in guinea pig ileum (GPI) using […]; type: functional, tissue-based
Method in brief: (§3)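 Longitudinal muscle-myenteric plexus strips from male Hartley guinea pigs (250-500 g), 37 °C oxygenated Krebs, 1 g tension, 0.1 Hz, 0.4 ms pulses. Preincubated 30 min with 1 µM compound, washed 30 min, cumulative PL-017 curve repeated. Ke = [antagonist]/(IC50 ratio - 1); IC50 from 2-4 tissues.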

[5] = molecular target: Kappa-type opioid receptor (Cavia porcellus, UniProt P41144); experiment: Binding affinity for Opioid receptor kappa 1 was determined by inhibition of binding of [3H]U-69593 (1.2-2.2 nM) to guinea pig brain membranes; design: species or system Membrane
Method in brief: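 Guinea pig brain membranes prepared daily, washed twice at 30000g. [3H]U69,593 (2 nM) incubated 2 h at 25 °C in 50 mM Tris-HCl pH 7.4 with 1 µg/mL captopril and protease inhibitors. Nonspecific binding with 1 µM U69,593. 8-10 drug concentrations, twice; Ki = IC50/(1+[L]/Kd).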

[6] = molecular target: Delta-type opioid receptor (Mus musculus) (UniProt P32300); experiment: Antagonist potency against delta opioid receptor in mouse vas deferens (MVD) using DPDPE; type: functional, tissue-based; method in brief: as §2
[7] = molecular target: Mu-type opioid receptor (Rattus norvegicus, UniProt P33535); experiment: Binding affinity for Opioid receptor mu 1 was determined by inhibition of binding of [3H]DAMGO (1.4-3 nM) to rat brain membranes; type: cell membranes, Membrane
Method in brief: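 Rat brain membranes prepared daily, washed twice at 30000g. Labelled with [3H]DAMGO (1-3 nM), 2 h at 25 °C in 50 mM Tris-HCl pH 7.4 plus protease inhibitor cocktail. Nonspecific binding with 20 µM levallorphan. Test drug at 8-10 concentrations, run twice; Ki from IC50 via Ki = IC50/(1+[L]/Kd).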

[8] = organism: Cavia porcellus; experiment: Selectivity ratio of binding affinity towards kappa of guinea pig brain membrane to delta receptors of rat brain membranes; type: cell membranes
[9] = organism: Cavia porcellus; experiment: Selectivity ratio of binding affinity towards mu of […] preparations; type: tissue-based
[10] = molecular target: Opioid receptors; mu & delta (Rattus norvegicus) (UniProt P33533+P33535); experiment: Selectivity ratio of binding affinity towards mu to delta receptors of rat brain membranes; type: cell membranes; conditions: Membrane
[11] = organism: Cavia porcellus; experiment: Inhibition of contraction (agonistic activity) of guinea pig ileum(GPI) at 1 uM concentration.; type: functional
Method in brief: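 Guinea pig ileum longitudinal muscle strips, 37 °C oxygenated Krebs, 1 g tension, 0.1 Hz, 0.4 ms pulses, supramaximal voltage.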

[12] = molecular target: Mu-type opioid receptor (Cavia porcellus) (UniProt P97266); experiment: Opioid antagonist potency against […] mu-opioid receptor from guinea pig ileum(GPI).; type: functional, tissue-based; method in brief: as §3
[13] = molecular target: Delta-type opioid receptor (Mus musculus) (UniProt P32300); experiment: as §1; type: functional; method in brief: as §2
[14] = molecular target: Delta-type opioid receptor (Mus musculus) (UniProt P32300)

Opioid receptors; mu & delta (Rattus norvegicus), sequence (P33533 whole entry, looked up): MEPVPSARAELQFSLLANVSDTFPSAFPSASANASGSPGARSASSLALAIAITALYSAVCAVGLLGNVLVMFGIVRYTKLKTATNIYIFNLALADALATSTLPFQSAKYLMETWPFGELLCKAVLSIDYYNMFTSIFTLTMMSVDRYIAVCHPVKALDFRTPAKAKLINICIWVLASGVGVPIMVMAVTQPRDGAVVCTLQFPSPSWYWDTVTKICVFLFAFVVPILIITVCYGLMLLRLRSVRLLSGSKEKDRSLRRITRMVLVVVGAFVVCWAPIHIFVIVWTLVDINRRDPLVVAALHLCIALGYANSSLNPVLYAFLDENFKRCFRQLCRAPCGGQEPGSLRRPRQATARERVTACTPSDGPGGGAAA
Opioid receptors; mu & delta (Rattus norvegicus), sequence (P33535 whole entry, looked up): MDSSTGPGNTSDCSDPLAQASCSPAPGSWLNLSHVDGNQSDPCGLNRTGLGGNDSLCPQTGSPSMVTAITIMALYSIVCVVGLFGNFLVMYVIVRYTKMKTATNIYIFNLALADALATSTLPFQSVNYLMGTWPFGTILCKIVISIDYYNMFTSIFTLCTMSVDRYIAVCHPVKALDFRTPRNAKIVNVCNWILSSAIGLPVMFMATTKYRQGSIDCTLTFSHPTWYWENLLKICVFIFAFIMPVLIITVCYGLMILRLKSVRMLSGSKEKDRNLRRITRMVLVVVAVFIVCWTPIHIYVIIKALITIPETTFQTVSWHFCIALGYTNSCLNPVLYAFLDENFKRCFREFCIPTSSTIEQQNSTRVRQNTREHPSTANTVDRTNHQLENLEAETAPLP
Delta-type opioid receptor (Rattus norvegicus, UniProt P33533), sequence (P33533 whole entry): as the sequence (P33533 whole entry, looked up) above
Delta-type opioid receptor (Mus musculus), sequence (P32300 whole entry): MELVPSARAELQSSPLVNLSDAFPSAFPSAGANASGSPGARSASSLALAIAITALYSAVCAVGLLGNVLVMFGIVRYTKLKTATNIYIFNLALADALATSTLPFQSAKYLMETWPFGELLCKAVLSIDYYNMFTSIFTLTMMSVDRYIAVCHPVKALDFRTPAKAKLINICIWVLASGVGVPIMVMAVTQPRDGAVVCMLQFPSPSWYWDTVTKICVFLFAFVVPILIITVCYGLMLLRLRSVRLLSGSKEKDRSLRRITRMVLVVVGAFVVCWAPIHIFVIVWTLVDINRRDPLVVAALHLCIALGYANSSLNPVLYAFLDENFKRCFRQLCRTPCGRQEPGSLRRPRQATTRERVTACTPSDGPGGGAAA
Kappa-type opioid receptor, sequence (P41144 whole entry): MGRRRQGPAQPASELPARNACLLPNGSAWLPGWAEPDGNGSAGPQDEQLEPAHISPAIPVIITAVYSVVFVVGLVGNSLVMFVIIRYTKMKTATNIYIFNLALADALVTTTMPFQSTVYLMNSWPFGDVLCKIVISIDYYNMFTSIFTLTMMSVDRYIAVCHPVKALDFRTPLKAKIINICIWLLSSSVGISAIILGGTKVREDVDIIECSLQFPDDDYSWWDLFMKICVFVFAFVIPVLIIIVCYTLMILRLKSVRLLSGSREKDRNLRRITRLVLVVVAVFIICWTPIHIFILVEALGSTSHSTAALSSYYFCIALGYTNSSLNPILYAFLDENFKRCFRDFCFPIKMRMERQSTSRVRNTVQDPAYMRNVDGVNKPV
Mu-type opioid receptor (Cavia porcellus), sequence (P97266 whole entry): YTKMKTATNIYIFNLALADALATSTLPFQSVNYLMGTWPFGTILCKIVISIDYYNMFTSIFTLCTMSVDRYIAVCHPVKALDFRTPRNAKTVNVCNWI
Mu-type opioid receptor, sequence (P33535 whole entry): as the sequence (P33535 whole entry, looked up) above
Delta-type opioid receptor (Mus musculus, UniProt P32300), sequence (P32300 whole entry): as the sequence (P32300 whole entry) above

Row | Compound | Ki [1] [µM] | Ki [2] [µM] | Percent inhibition of contraction at 1 uM [3] [%] | IC50 ratio [4] | Ki [5] [µM] | IC50 ratio [6] | Ki [7] [µM] | Selectivity ratio [8] | Selectivity ratio [9] | Selectivity ratio [10] | Percent inhibition of contraction at 1 uM [11] [%] | Ke [12] [nM] | Ke [13] [nM] | IC50 [3] [%] | IC50 [11] [%] | IC50 ([3]; Mus musculus) [µM] | IC50 ([11]; Cavia porcellus, Ileum) [µM] | Ke [14] [nM] | inhibition at 1 µM [3] [%] | inhibition at 1 µM [11] [%]
1 | Oc1ccc2c3c1O[C@H]1c4ncc(-c5ccccc5)cc4C[C@@]4(O)[C@@H](C2)N(CC2CC2)CC[C@]314 | 0.0034 | 0.00087 | 4.7 | 24.6 | 0.0176 | 249 | 0.0135 | 20 | 12 | 16 |  |  |  |  |  |  |  |  |  | 
2 | Oc1ccc2c3c1O[C@H]1c4nc5ccccc5c(-c5ccccc5)c4C[C@@]4(O)[C@@H](C2)N(CC2CC2)CC[C@]314 |  | 0.073 |  |  | 0.272 |  | 0.308 | 3.7 |  | 4.2 |  |  |  |  |  |  |  |  |  | 
3 | Oc1ccc2c3c1O[C@H]1c4[nH]c5ccccc5c4C[C@@]4(O)[C@@H](C2)N(CC2CC2)CC[C@]314 [NALTRINDOLE] |  |  | 16 |  |  |  |  |  |  |  | 18 | 43 |  |  |  |  |  |  |  | 
4 | Oc1ccc2c3c1OC1c4nccc(-c5ccccc5)c4C[C@@]4(O)[C@@H](C2)N(CC2CC2)CC[C@]314 (some centres undefined) |  | 0.073 | 31 | 6.21 | 0.264 | 20.5 | 0.191 | 3.6 | 3.7 | 2.6 | 14.8 | 190 | 51 |  |  |  |  |  |  | 
5 | Oc1ccc2c3c1O[C@H]1c4nc(Cc5ccccc5)nc(-c5ccccc5)c4C[C@@]4(O)[C@@H](C2)N(CC2CC2)CC[C@]314 |  | 0.1 |  | 23.8 | 1.27 | 4.8 | 0.233 | 13 | 0.17 | 2.3 |  | 44 | 260 | 11.7 | 14 |  |  |  |  | 
6 | Cc1nc(-c2ccccc2)c2c(n1)C1Oc3c(O)ccc4c3[C@@]13CCN(CC1CC1)[C@H](C4)[C@]3(O)C2 (some centres undefined) |  | 0.325 |  |  | 0.565 |  | 0.254 | 1.7 |  | 0.8 |  |  |  |  |  |  |  |  |  | 
7 | Oc1ccc2c3c1O[C@H]1c4ncnc(-c5ccccc5)c4C[C@@]4(O)[C@@H](C2)N(CC2CC2)CC[C@]314 |  | 0.23 | 15.4 | 5.9 | 0.216 | 4.3 | 0.348 | 0.9 | 0.7 | 1.5 | 17 | 204 | 300 |  |  |  |  |  |  | 
8 | Cc1cc(-c2ccccc2)c2c(n1)C1Oc3c(O)ccc4c3[C@@]13CCN(CC1CC1)[C@H](C4)[C@]3(O)C2 (some centres undefined) |  | 0.125 |  |  | 0.677 |  | 0.154 | 5.4 |  | 1.2 |  |  |  |  |  | 0.0012 | 0.0054 |  |  | 
9 | Oc1ccc2c3c1O[C@H]1c4ncc(-c5ccc(Cl)cc5)cc4C[C@@]4(O)[C@@H](C2)N(CC2CC2)CC[C@]314 |  |  | 21 |  |  |  |  |  |  |  |  |  |  |  |  |  | 0.163 |  |  | 
10 | Oc1ccc2c3c1O[C@H]1c4ncccc4C[C@@]4(O)[C@@H](C2)N(CC2CC2)CC[C@]314 |  | 0.00078 |  | 7.08 | 0.0088 |  | 0.0015 | 11 | 4.4 | 1.9 |  |  |  |  |  |  |  | 37 | 0 | 0
11 | Oc1ccc2c3c1O[C@H]1c4nc(-c5ccccc5)nc(-c5ccccc5)c4C[C@@]4(O)[C@@H](C2)N(CC2CC2)CC[C@]314 |  | 0.344 |  | 2.8 | 2.54 | 7.63 | 1.17 | 7.4 | 3.7 | 3.4 |  | 560 | 150 |  |  |  |  |  |  | 
12 | Oc1ccc2c3c1O[C@H]1c4nc(-c5ccccc5)ncc4C[C@@]4(O)[C@@H](C2)N(CC2CC2)CC[C@]314 |  | 0.016 |  | 34.1 | 0.011 | 14.3 | 0.022 | 0.7 | 0.4 | 1.4 |  | 30 | 75 |  |  |  | 0.004 |  |  | 
13 | Oc1ccc2c3c1O[C@H]1c4ncncc4C[C@@]4(O)[C@@H](C2)N(CC2CC2)CC[C@]314 |  | 0.0035 |  | 7.52 | 0.00624 | 14.4 | 0.00415 | 1.8 | 2 | 1.2 |  | 150 | 75 |  |  |  |  |  |  | 
14 | Cc1ncc2c(n1)[C@@H]1Oc3c(O)ccc4c3[C@@]13CCN(CC1CC1)[C@H](C4)[C@]3(O)C2 |  | 0.0227 |  |  | 0.025 | 7.6 | 0.006 | 1.1 |  | 0.3 |  |  | 150 |  |  | 0.003 |  |  |  | 
15 | Oc1ccc2c3c1O[C@H]1c4nc(-c5ccccc5)ccc4C[C@@]4(O)[C@@H](C2)N(CC2CC2)CC[C@]314 |  | 0.00176 |  | 12.4 | 0.0184 | 41.1 | 0.011 | 10 | 3.5 | 6.3 |  | 88 | 25 |  |  |  |  |  |  | 
16 | Oc1ccc2c3c1O[C@H]1c4nc(-c5ccccc5)cc(-c5ccccc5)c4C[C@@]4(O)[C@@H](C2)N(CC2CC2)CC[C@]314 |  | 0.086 |  |  | 2.12 | 21.2 | 0.652 | 25 |  | 7.6 |  |  | 49 |  |  |  |  |  |  | 
